High-throughput results from PubChem BioAssay.
KCNQ1 pot: potentiators or activators of KCNQ1 channel, primary screen, cell-based, thallium flux, high-throughput; Potassium voltage-gated channel subfamily KQT member 1 (Homo sapiens), P51787; CHO-K1 KCNQ1, thallium flux FluxOR fluorescence; active compounds read high; B-score at 10 µM; 0.35% of 310,000 active; AID 2648, 2010;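 active means fluorescence ratio B-score, a plate-corrected score, at least three library SD, with initial intensity B-score within 5 SD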
Target sequence (P51787 whole entry, looked up): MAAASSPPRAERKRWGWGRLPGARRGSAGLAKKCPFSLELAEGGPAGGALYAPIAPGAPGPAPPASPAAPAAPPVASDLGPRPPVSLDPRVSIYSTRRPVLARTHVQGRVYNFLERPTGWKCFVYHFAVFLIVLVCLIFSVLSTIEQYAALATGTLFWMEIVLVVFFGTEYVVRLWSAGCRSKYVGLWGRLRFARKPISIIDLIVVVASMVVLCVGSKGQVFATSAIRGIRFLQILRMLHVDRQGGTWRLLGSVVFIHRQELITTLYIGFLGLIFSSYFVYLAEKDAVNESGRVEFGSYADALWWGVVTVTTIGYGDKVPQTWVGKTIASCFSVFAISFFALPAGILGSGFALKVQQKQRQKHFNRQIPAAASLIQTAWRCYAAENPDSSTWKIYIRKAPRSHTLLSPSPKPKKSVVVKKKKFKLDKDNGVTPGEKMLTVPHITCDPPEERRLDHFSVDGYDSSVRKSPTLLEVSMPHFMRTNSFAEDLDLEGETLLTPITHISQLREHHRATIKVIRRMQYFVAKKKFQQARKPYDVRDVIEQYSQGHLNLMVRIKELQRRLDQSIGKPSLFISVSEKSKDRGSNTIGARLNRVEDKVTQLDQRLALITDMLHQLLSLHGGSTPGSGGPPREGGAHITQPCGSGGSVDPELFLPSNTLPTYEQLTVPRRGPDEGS
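Assay system: stable KCNQ1 CHO-K1 line; medium: assay buffer, equal DMSO in all wells; timing: 90 min dye loading and 20 min compound exposure, both at room temperature; technique: kinetic FluxOR thallium fluorescence, 10-s 1-Hz baseline, 110-s post-stimulus read; read-out basis: B score of baseline-normalized fluorescence ratio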
hERG rescue: hERG rescue from dofetilide block, primary screen, cell-based, CHO-hERG, FluxOR thallium flux, dofetilide IC70; 0.51% of 310,000 active; AID 1511, 2009; dofetilide IC70 present; Voltage-gated inwardly rectifying potassium channel KCNH2 (Homo sapiens), Q12809; activation (rescue from dofetilide block), less the hit threshold, % at 10 µM;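 active means activation above the mean of controls blocked by dofetilide plus 5 SD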;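 further: thallium influx through hERG after potassium depolarization seen as dye fluorescence rise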
Kir21 block: inhibitors of mouse Kir2.1 inward-rectifier potassium channel. HEK293-Kir2.1, FluxOR thallium flux fluorescence; active compounds read low. Inward rectifier potassium channel 2 (Mus musculus), P35561. 0.85% of 310,000 active. B-score at 10 µM;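 active means fluorescence ratio B-score at or below minus 3 SD of library scores, with starting-brightness B-score within 2 SD, cut at about -4.2 in these data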;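 further: channel flux triggered by added potassium and thallium sulfate stimulus; B-score of peak minus minimum fluorescence over baseline after thallium stimulus; more negative B-score means stronger Kir2.1 block with less thallium influx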
KCNK9 inh: KCNK9 potassium channel inhibitors, primary screen, HEK293 cells, thallium flux; 1.2% of 310,000 active; FluxOR thallium flux fluorescence; active compounds read low; Potassium channel subfamily K member 9 (Homo sapiens), Q9NPC2; B-score at 10 µM;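 active means ratio B-score over 3 SD below the library mean, with starting fluorescence within 5 SD of its mean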;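 further: negative B-score means less thallium flux so channel inhibition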
KCNK3 inh: human KCNK3 channel inhibitors, primary screen, CHO cells, FluxOR thallium flux, B-score | Potassium channel subfamily K member 3 (Homo sapiens), O14649 | FluxOR fluorescence; active compounds read low | B-score at 10 µM | 0.84% of 340,000 active | AID 602410, 2012;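 active means B-score under library mean minus 4 SD, starting fluorescence ratio at most library mean plus 5 SD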;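 further: more negative B-score means stronger inhibition of thallium flux through KCNK3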
KCNQ1 inh: inhibitors of human KCNQ1 channel, primary screen, cell-based, thallium flux, high-throughput; B-score at 10 µM; AID 2642, 2010; CHO-K1 KCNQ1, FluxOR thallium flux fluorescence; active compounds read high; 1.3% of 310,000 active;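 active means compounds whose thallium flux B-score, printed positive for inhibition, exceeds three library SD while starting fluorescence stays within three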;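 further: channel opened by potassium depolarization with thallium stimulus after 20 min compound exposure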
KCNK3 confirm: retest of human KCNK3 channel inhibitors, confirmation, CHO cells, FluxOR thallium flux, triplicate; FluxOR fluorescence; 0% buffer, 100% carvedilol maximal block; 99% of 2,400 active; ratio percent of control, % at 10 µM; AID 651638, 2012; shares compounds with KCNK3 inh;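 active means ratio percent of control, averaged over triplicates, above buffer control mean plus 5 SD, cut at about 64% in these data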;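 further: ratio is the fluorescence rise from min to max over baseline after thallium stimulus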
KCNK3 noninduced: thallium flux inhibition in non-induced cells, primary screen, counter-screen for KCNK3 inhibitor project, cell-based, non-induced KCNK3 line, FluxOR thallium, triplicate; shares compounds with KCNK3 inh; non-induced KCNK3 parental cells; active compounds read low; AID 651747, 2012; thallium flux ratio (lower = more inhibition) at 10 µM; 40% of 2,400 active;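 active means thallium flux ratio, averaged over three wells, more than 5 SD below the buffer control mean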;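 further: host cells are CHO cells without KCNK3 induction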
Large screens that a line does not name were inactive (follow-up assays come after a bar, where shown). Rows were chosen to be rich in hits. Some 3.7% of all compounds tested hit in one or more screens of this group.

CCOc1ccc(/C=C/C(=O)OC(C)C(=O)NC2CCCCC2C)cc1OC (stereo not drawn)	none
COC(=O)C1=C(Cn2cnc3ccccc32)NC(=O)NC1c1cc(C)ccc1C (stereo not drawn)	none
Cc1ccc(/C=C2\SC(=S)N(CCCC(=O)Nc3ccccc3C(=O)O)C2=O)cc1	none
Cc1cccc(-n2c(SCC(=O)N3CC(=O)Nc4ccccc43)nc3ccccc3c2=O)c1	KCNK3 inh -10 | KCNK3 confirm 100 | KCNK3 noninduced inactive
CC(c1cccs1)N(Cc1ccco1)C(=S)Nc1ccccc1Cl (stereo not drawn)	KCNK3 inh -8.96 | KCNK3 confirm 106.7 | KCNK3 noninduced inactive
O=C(Nc1ccccc1)Nc1n[nH]c2nnc(-c3ccccc3)c(-c3ccccc3)c12	none
Cc1cc(C(=O)c2ccccc2)c(NC(=O)CN2CCOCC2)s1	none
O=C(NC(=S)N(CCO)Cc1ccccc1)c1ccc(S(=O)(=O)N2CCCC2)cc1	none
CC(C)OCCCNC(=O)c1cn(C)c2ccc(S(=O)(=O)N(C)C3CCCCC3)cc2c1=O	KCNK3 inh -9.1 | KCNK3 confirm 90 | KCNK3 noninduced 0.14
C=C(C)COc1ccc(-c2[nH]ncc2-c2ccccc2OC)c(O)c1	KCNK3 inh -9 | KCNK3 confirm 96 | KCNK3 noninduced inactive
CCOc1cccc(CNc2ccc(O)cc2)c1OCc1ccc(Cl)cc1Cl	none
Cc1ccc(OC(=O)c2cccc(S(=O)(=O)N(C)C)c2)c(-n2nc3ccccc3n2)c1	KCNK9 inh -7.08 | KCNK3 confirm 118.3 | KCNK3 noninduced inactive
CC(CS(=O)(=O)c1ccccc1[N+](=O)[O-])N1CCOCC1 (stereo not drawn)	KCNK3 inh -9.13 | KCNK3 confirm 84.0 | KCNK3 noninduced inactive
CCN(C(=O)CSc1nc2ccccc2c(=O)n1Cc1ccc(C)cc1)C1CCS(=O)(=O)C1 (stereo not drawn)	KCNK3 inh -9.5 | KCNK3 confirm 97 | KCNK3 noninduced inactive
COc1ccc(C(=O)OCc2cc(C)ccc2C)cc1S(=O)(=O)N1CCCC1	KCNK3 inh -14 (no result: KCNQ1 pot, hERG rescue, Kir21 block, KCNK9 inh, KCNQ1 inh) | KCNK3 confirm 93 | KCNK3 noninduced inactive
Cc1ccc(NC(=O)C(=O)c2c(-c3ccccc3)cc3ccccn23)cc1S(=O)(=O)N1CCOCC1	KCNK3 inh -10 | KCNK3 confirm 113 | KCNK3 noninduced inactive
S=c1[nH]nc(-c2ccc(Br)cc2)n1-c1ccc(Br)cc1	KCNK3 inh -11 | KCNK3 confirm 75 | KCNK3 noninduced inactive
Cc1cc(NC(=O)C(C)SCC(=O)Nc2nc3c(F)cc(F)cc3s2)no1 (stereo not drawn)	none (no result: KCNQ1 pot, hERG rescue, Kir21 block, KCNK9 inh, KCNQ1 inh)
O=[N+]([O-])c1ccc(NCc2ccc(Cl)cc2)nc1	none
Cc1ccc2oc(=O)n(CCCOc3ccccc3C)c2c1	KCNK3 inh -11 | KCNK3 confirm 121 | KCNK3 noninduced 0.14
Cc1ccc(NC(=O)C(C)OC(=O)/C=C/c2ccccc2)cc1 (stereo not drawn)	none
CN(Cc1cccc([N+](=O)[O-])c1)Cc1cccc2ccccc12	KCNK9 inh -6.8, KCNK3 inh -11, KCNQ1 inh 6 | KCNK3 confirm 114 | KCNK3 noninduced 0.15
COc1ccc(-n2sc3c(c2=S)-c2cc(OC)ccc2NC3(C)C)cc1	none
O=C(COC(=O)CN1C(=O)C2CCCCC2C1=O)NNC(=O)c1ccc(Cl)cc1 (stereo not drawn)	none
O=C(Nc1nc(-c2ccc3c(c2)OCO3)cs1)C1COc2ccccc2O1 (stereo not drawn)	KCNK3 inh -11 | KCNK3 confirm 109 | KCNK3 noninduced inactive
CCOCCCNC(=O)/C(C#N)=C/c1ccc(Cl)c([N+](=O)[O-])c1	KCNK3 inh -9.07 | KCNK3 confirm 122.3 | KCNK3 noninduced 0.121
Cc1ccc(CN2CCN(/N=C/c3cc(Br)ccc3F)CC2)cc1	none
CCN(CC)C(=O)Oc1nnc(SC(C)C)n1-c1ccc(Cl)cc1	KCNK3 inh -9.6 | KCNK3 confirm 86 | KCNK3 noninduced inactive
O=C(CN1CCN(c2ccccn2)CC1)Nc1ccc(F)c(F)c1	none
COCCn1c(Cc2ccccc2)nnc1SCC(=O)NC1CCCCC1	none
COc1ccc(/C=C/C(=O)c2ccc([N+](=O)[O-])o2)cc1	KCNK3 inh -10.7 | KCNK3 confirm 99.0 | KCNK3 noninduced inactive
O=C(CCl)NC(Cc1c[nH]c2ccc(OCc3ccccc3)cc12)C(=O)O (stereo not drawn)	none
COC(=O)C(Cc1ccc(OC(=O)c2ccc(Cl)cc2)cc1)N1Cc2ccccc2C1=O (stereo not drawn)	none
Cc1ccc(C(=O)CSc2cc(C)nc(SCC(=O)c3ccccc3)n2)cc1	KCNK3 inh -9.02 | KCNK3 confirm 112.3 | KCNK3 noninduced inactive
COCCn1c(SCC(=O)NCCCN2CCCC2=O)nc2sc3c(c2c1=O)CCCC3	none (no result: KCNQ1 pot, hERG rescue, Kir21 block, KCNK9 inh, KCNQ1 inh)
CCN(C(=O)CSc1nc2ccccc2c(=O)n1-c1cccc(C)c1)C1CCS(=O)(=O)C1 (stereo not drawn)	KCNK3 inh -11 | KCNK3 confirm 100 | KCNK3 noninduced inactive
NN=C1c2ccccc2C(=O)C1C(=O)C(c1ccccc1)c1ccccc1 (stereo not drawn)	KCNK3 inh -14 (no result: KCNQ1 pot, hERG rescue, Kir21 block, KCNK9 inh, KCNQ1 inh) | KCNK3 confirm 138 | KCNK3 noninduced 0.097
C=CCN(c1nc(C)cc(OC)n1)S(=O)(=O)c1ccccc1	Kir21 block -7.9, KCNK3 inh -9.2 | KCNK3 confirm 107 | KCNK3 noninduced inactive
Cc1ccc(Br)cc1S(=O)(=O)N1CCN(c2ccccc2)CC1	KCNK3 inh -11 | KCNK3 confirm 102 | KCNK3 noninduced 0.15
CC(C)c1ccc(N(C(=O)CNC(=O)c2ccco2)C(C(=O)NC2CCCC2)c2cccnc2)cc1 (stereo not drawn)	none
CC(=O)Nc1cccc(NC(=O)c2ccccc2OCc2c(C)noc2C)c1	none
CC1CCN(C(=O)CCCl)c2ccccc21 (stereo not drawn)	none (no result: KCNQ1 pot, hERG rescue, Kir21 block, KCNK9 inh, KCNQ1 inh)
